{
  "source": "ChEMBL document CHEMBL1649302",
  "about": "“New small-molecule inhibitor class targeting human immunodeficiency virus type 1 virion maturation” (Antimicrob Agents Chemother, 2009)",
  "key": {"[1]": {"assay": "Therapeutic index, ratio of CC50 for human MT2 cells to EC50 for HIV1 3B infected in human MT2 cells", "assay_type": "cell-based", "details": "read-out: TI", "outline": "(§1)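 TI was the mean CC50 (XTT, uninfected MT-2) divided by the mean EC50, determined for each cell line in each experiment.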"}, "[2]": {"assay": "Therapeutic index, ratio of CC50 for human MT2 cells to EC50 for HIV1 92HT594 infected in human MT2 cells", "assay_type": "cell-based", "details": "read-out: TI", "outline": "as §1"}, "[3]": {"assay": "Therapeutic index, ratio of CC50 for human PBMC to EC50 for HIV1 93BR023 infected in human PBMC", "details": "read-out: TI", "outline": "(§2)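 PHA-stimulated (4 μg/ml, 48 to 72 h) PBMCs pooled from at least two seronegative donors, kept with 20 U/ml IL-2, plated at 5 × 10⁴ cells/well. Infected with clinical isolate (final MOI ≅0.1) alongside nine compound concentrations in triplicate wells, 7 days. Supernatant reverse transcriptase activity measured. TI is mean PBMC CC50 divided by mean EC50.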"}, "[4]": {"system": "Human immunodeficiency virus 1", "assay": "Antiviral activity against HIV1 3B infected in human MT2 cells assessed as protection against virus-induced cytopathogenicity after 6 days by XTT assay", "assay_type": "functional, organism-based", "details": "Human immunodeficiency virus 1, 3B, MT2, 144 h", "outline": "(§3)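 Host cells were infected with NL4-3 or IIIB (MOI 0.08) or RF (MOI 0.025–0.819) and seeded at 2 × 10⁴/well onto half-log compound dilutions. After 6 days, XTT/PMS was added for 4 h and formazan was read at 450 nm. EC50 was the concentration giving 50% of the formazan of uninfected, compound-free cells.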"}, "[5]": {"system": "Human immunodeficiency virus 1", "assay": "Antiviral activity against HIV1 NL4-3 infected in human MT2 cells assessed as protection against virus-induced cytopathogenicity after 6 days by XTT assay", "assay_type": "functional, organism-based", "details": "Human immunodeficiency virus 1, NL4-3, MT2, 144 h", "outline": "as §3"}, "[6]": {"assay": "Therapeutic index, ratio of CC50 for human PBMC to EC50 for HIV1 92BR017 infected in human PBMC", "details": "read-out: TI", "outline": "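Frozen PHA-stimulated (1.5 μg/ml, 3 days) buffy-coat PBMCs pooled from three or four seronegative donors. Infected with a TCID50-based virus input per 10⁶ cells for 1 h at 37°C, then pelleted and resuspended in 10 ng/ml IL-2. Plated at 4 × 10⁵ cells/ml on compound dilutions for 7 days at 37°C. Supernatant RT measured by Quan-T-RT. TI is mean CC50 divided by mean EC50.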"}, "[7]": {"system": "Human immunodeficiency virus 1", "assay": "Antiviral activity HIV1 92US072 infected in human PBMC after 7 days by scintillation counting", "assay_type": "functional, organism-based", "details": "Human immunodeficiency virus 1, 92US072, 168 h", "outline": "(§4)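 Fresh PBMCs from HIV/HBV-seronegative donors were PHA-stimulated (4 μg/ml, 48–72 h) and kept with IL-2 (20 U/ml), with at least two donors pooled. Cells were seeded at 5 × 10⁴/well and infected (final MOI ≅0.1) with nine compound concentrations in triplicate wells. After 7 days, reverse transcriptase activity was measured in cell-free supernatant.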"}, "[8]": {"system": "Human immunodeficiency virus 1", "assay": "Antiviral activity HIV1 92BR026 infected in human PBMC after 7 days by scintillation counting", "assay_type": "functional, organism-based", "details": "Human immunodeficiency virus 1, 92BR026, 168 h"}, "[9]": {"assay": "Therapeutic index, ratio of CC50 for human PBMC to EC50 for HIV1 92US072 infected in human PBMC", "details": "read-out: TI", "outline": "as §2"}, "[10]": {"system": "Human immunodeficiency virus 1", "assay": "Antiviral activity HIV1 3B infected in human PBMC after 7 days by scintillation counting", "assay_type": "functional, organism-based", "details": "Human immunodeficiency virus 1, 3B, 168 h", "outline": "(§5)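 PBMCs came from buffy coats pooled from 3–4 seronegative donors, were PHA-stimulated (1.5 μg/ml, 3 days) and frozen. Thawed cells were infected 1 h at 37°C with virus input set by TCID50, then pelleted and resuspended in IL-2 (10 ng/ml). They were plated at 4 × 10⁵ cells/ml onto compounds for 7 days at 37°C. Supernatant RT activity was measured by Quan-T-RT scintillation assay.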"}, "[11]": {"system": "Human immunodeficiency virus 1", "assay": "Antiviral activity HIV1 92BR030 infected in human PBMC after 7 days by scintillation counting", "assay_type": "functional, organism-based", "details": "Human immunodeficiency virus 1, 92BR030, 168 h", "outline": "as §4"}, "[12]": {"system": "Human immunodeficiency virus 1", "assay": "Antiviral activity against HIV1 harboring spacer peptide A1V mutant protein infected in human HeLa cells assessed as decrease in viral infection after […] by beta-galactosidase reporter gene assay", "assay_type": "functional, organism-based", "details": "Human immunodeficiency virus 1, HeLa", "outline": "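MT-2 cells were infected for 2 h with wild-type NL4-3 or recombinant NL4-3 carrying CA I201V or SP1 A1V. They were then cocultured with HeLa CD4 LTR/beta-Gal indicator cells in serially diluted compound. Beta-gal reporter was read after 4 days. EC50s are means ± SD of 3–6 experiments. Fold change is mutant EC50 divided by wild-type EC50.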"}, "[13]": {"system": "Human immunodeficiency virus 1", "assay": "Antiviral activity against HIV1 NL4-3 infected in human PM1 cells assessed as inhibition of viral p24 antigen production after 5 days", "assay_type": "functional, organism-based", "details": "Human immunodeficiency virus 1, NL4-3, PM1, 120 h", "outline": "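PM1 cells (NL4-3, Ba-L) or MT-2 cells (92HT594, 92HT599) were infected at MOI 0.16 for 2 h and washed. They were plated at 1 × 10⁴ cells/well (2 × 10⁵/ml) onto half-log compound dilutions. Supernatant p24 was quantified by ELISA at day 5. EC50 was the concentration giving a 50% decrease versus infected, compound-free cells.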"}, "[14]": {"assay": "Therapeutic index, ratio of CC50 for human PBMC to EC50 for HIV1 91US005 infected in human PBMC", "details": "read-out: TI", "outline": "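TI was the mean PBMC CC50 divided by the mean EC50 from the 7-day PBMC reverse transcriptase assay.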"}, "[15]": {"assay": "Therapeutic index, ratio of CC50 for human PBMC to EC50 for HIV1 WEJO infected in human PBMC", "details": "read-out: TI", "outline": "as §2"}, "[16]": {"system": "Human immunodeficiency virus 1", "assay": "Antiviral activity HIV1 92US076 infected in human PBMC after 7 days by scintillation counting", "assay_type": "functional, organism-based", "details": "Human immunodeficiency virus 1, 92US076, 168 h", "outline": "as §4"}, "[17]": {"assay": "Therapeutic index, ratio of CC50 for human PM1 cells to EC50 for HIV1 NL4-3 infected in human PM1 cells", "assay_type": "cell-based", "details": "read-out: TI", "outline": "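PM1 cells infected at MOI 0.16 for 2 h, washed, then seeded at 1 × 10⁴ cells/well on half-log compound dilutions. After 5 days, supernatant p24 antigen was quantified by ELISA kit. EC50 is the concentration halving p24 versus infected untreated cells. CC50 was measured in PM1 cells by XTT formazan at 450 nm. TI is CC50 divided by EC50.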"}, "[18]": {"system": "Human immunodeficiency virus 1", "assay": "Antiviral activity against HIV1 NL4-3 infected in human HeLa cells assessed as decrease in single-cycle viral infection after 72 hrs by beta-galactosidase reporter gene assay", "assay_type": "functional, organism-based", "details": "Human immunodeficiency virus 1, NL4-3, HeLa", "outline": "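HeLa CD4 LTR/beta-Gal cells (1 × 10⁴/well, DMEM + 10% FBS) were pre-dosed with half-log compound dilutions. They were infected at MOI 0.03 with single-cycle NL4-3 reporter virus made by cotransfecting HEK 293 cells with pNL4-3deltaEnv and an NL4-3 envelope vector. EC50 is from beta-gal reporter activity relative to infected untreated cells, across three experiments.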"}, "[19]": {"assay": "Therapeutic index, ratio of CC50 for human MT2 cells to EC50 for HIV1 92HT599 infected in human MT2 cells", "assay_type": "cell-based", "details": "read-out: TI", "outline": "as §1"}, "[20]": {"system": "Human immunodeficiency virus 1", "assay": "Antiviral activity HIV1 93BR029 infected in human PBMC after 7 days by scintillation counting", "assay_type": "functional, organism-based", "details": "Human immunodeficiency virus 1, 93BR029, 168 h", "outline": "as §5"}},
  "data": [
    {"smiles": "CC(C)(C)c1ccc(C(Cn2cccc(C(F)(F)F)c2=O)NC2Cc3ccccc3C2)cc1", "note": "(stereo not given)", "values": [
      {"measurement": "selectivity ratio", "setting": "[1]", "value": 1120},
      {"measurement": "selectivity ratio", "setting": "[2]", "value": 79},
      {"measurement": "selectivity ratio", "setting": "[3]", "value": "< 1"},
      {"measurement": "EC50", "setting": "[4]", "value": 17, "unit": "nM"},
      {"measurement": "EC50", "setting": "[5]", "value": 360, "unit": "nM"},
      {"measurement": "selectivity ratio", "setting": "[6]", "value": 142},
      {"measurement": "EC50", "setting": "[7]", "value": 5, "unit": "nM"},
      {"measurement": "EC50", "setting": "[8]", "value": "> 17000", "unit": "nM"},
      {"measurement": "selectivity ratio", "setting": "[9]", "value": 3400},
      {"measurement": "EC50", "setting": "[10]", "value": 320, "unit": "nM"},
      {"measurement": "EC50", "setting": "[11]", "value": "> 17000", "unit": "nM"},
      {"measurement": "EC50", "setting": "[12]", "value": "> 3200", "unit": "nM"},
      {"measurement": "EC50", "setting": "[13]", "value": 30, "unit": "nM"},
      {"measurement": "selectivity ratio", "setting": "[14]", "value": "< 1"},
      {"measurement": "selectivity ratio", "setting": "[15]", "value": 11},
      {"measurement": "EC50", "setting": "[16]", "value": 7, "unit": "nM"},
      {"measurement": "selectivity ratio", "setting": "[17]", "value": 633},
      {"measurement": "EC50", "setting": "[18]", "value": "> 10000", "unit": "nM"},
      {"measurement": "selectivity ratio", "setting": "[19]", "value": 90},
      {"measurement": "EC50", "setting": "[20]", "value": 570, "unit": "nM"}
    ]}
  ]
}
